IDH1 mut inh: inhibitors of IDH1 R132H reductase, primary screen, biochemical, plate reader, single point; inhibition, % at 10 µM; diaphorase/resazurin fluorescence, 60 min; actives 0.18% (n = 70,000); in the data active means inhibition above about 34%; inconclusive means no clear call, values can overlap the other calls; inactive means below about 11%;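 further: 0% = DMSO and 100% = no enzyme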
Target sequence (O75874 whole entry R132H): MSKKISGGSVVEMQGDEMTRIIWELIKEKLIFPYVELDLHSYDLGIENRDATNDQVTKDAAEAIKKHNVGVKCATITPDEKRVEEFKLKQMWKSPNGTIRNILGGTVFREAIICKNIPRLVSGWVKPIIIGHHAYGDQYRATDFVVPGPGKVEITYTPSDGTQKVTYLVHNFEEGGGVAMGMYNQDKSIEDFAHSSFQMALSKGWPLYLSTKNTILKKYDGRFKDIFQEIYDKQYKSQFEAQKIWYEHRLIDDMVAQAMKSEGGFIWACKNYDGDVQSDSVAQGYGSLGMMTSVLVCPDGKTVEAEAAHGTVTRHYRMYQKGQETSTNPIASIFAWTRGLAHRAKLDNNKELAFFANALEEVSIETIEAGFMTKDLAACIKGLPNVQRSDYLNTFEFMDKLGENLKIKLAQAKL
Pf Dd2 growth: P. falciparum Dd2 growth inhibitors, primary screen, SYBR Green fluorescence, single dose replicates | activity change, % at 10 µM | AID 1159554, 2015 | 72 h; hits give low values | actives 2.3% (n = 94,000); in the data active means activity change below about -80%; inconclusive means no clear call, values can overlap the other calls
T cruzi growth-1: T. cruzi intracellular proliferation inhibitors, primary screen, cell-based, beta-gal Tulahuen parasites, NIH3T3 host, luminescence | T. cruzi beta-gal in NIH3T3, GalScreen luminescence, 90 h | inhibition, % at 8.34 µM | actives 5.9% (n = 77,000) | AID 624255, 2012;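 active means mean inhibition above about 93%, with at least 55% of replicates each passing it, limit read from the data, passing the limit was not always enough; inconclusive means only one of those two conditions holds; inactive means neither condition holds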
KDM4C inh: inhibitors of GASC-1 (KDM4C) histone demethylase, primary screen, biochemical, single concentration HTS; Lysine-specific demethylase 4C (Homo sapiens), Q9H3R0; GST-KDM4C 2-372, H3K9me3 peptide, LANCE TR-FRET; actives 0.15% (n = 96,000); inhibition, % at 12.5 µM; AID 720574, 2013;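 active means mean replicate inhibition above about 25%, with at least 55% of replicates also reaching it, limit read from the data, passing the limit was not always enough; inconclusive means only one of those two conditions met; inactive means neither condition met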
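Assay system: GST-GASC-1 enzyme fragment 2-372 | Amount: 10 nM enzyme | Medium: HEPES buffer, pH 7.5, plus ascorbate | Reagent: H3K9me3 peptide substrate, Fe(II), 2-oxoglutarate | Doses: Single-point compound screen | Incubation: 30 min demethylation and 1 h detection at room temperature | Measured by: LANCE TR-FRET, excitation 340 nm, emissions 618 and 671 nm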
T cruzi growth-2: T. cruzi intracellular proliferation inhibitors, confirmation, cell-based, NIH3T3 host, beta-gal parasite, luminescence, cherry-pick. shares compounds with T cruzi growth-1. inhibition, % at 8.35 µM. actives 72% (n = 5,600). T. cruzi beta-gal in NIH3T3, GalScreen luminescence, 90 h. AID 651739, 2012;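 active means mean replicate inhibition above about 95% and at least 55% of replicates individually reaching it, limit read from the data; inconclusive means only one of the two criteria is met; inactive means neither criterion is met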
T cruzi growth-3: inhibitors of intracellular T. cruzi replication, confirmation, NIH3T3 host cells, beta-gal parasites, cherry-pick, set 2 | shares compounds with T cruzi growth-1 | T. cruzi beta-gal in NIH3T3, GalScreen luminescence, 90 h | inhibition, % at 2.09 µM | actives 21% (n = 5,600) | AID 651740, 2012;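 active means mean inhibition above about 95%, with at least 55% of replicates also reaching it, limit read from the data; inconclusive means meets just one of the two conditions; inactive means meets neither condition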;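 further: plate controls were neutral control median for no effect and positive control median for full effect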
3T3 cytotox: cytotoxicity in mouse NIH/3T3 fibroblasts, confirmation, cytotoxicity control for T. cruzi proliferation inhibitor project, cell-based, cherry-pick, single point. shares compounds with T cruzi growth-1. NIH/3T3 viability, CellTiter-Glo ATP luminescence, 90 h. cytotoxicity (signal decrease), % at 8.35 µM. actives 14% (n = 5,600). AID 651742, 2012;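 active means mean signal decrease across replicates above about 35% based on untreated-well scatter, with enough replicates individually passing, limit read from the data; inconclusive means no rule stated though some were filed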;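 further: 0% = median of neutral control wells and 100% = median of positive control wells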
3T3 cytotox 2: NIH/3T3 fibroblast cytotoxicity, confirmation, cytotoxicity control, cell-based, cherry-pick, single point, set 2. AID 651744, 2012. NIH/3T3 viability, CellTiter-Glo ATP luminescence, 90 h. shares compounds with T cruzi growth-1. inhibition, % at 24.9 µM. actives 56% (n = 5,600);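 active means mean loss of cell viability signal at or above a set limit, and enough replicates individually reaching it; inconclusive means meets only the mean limit or only the replicate share; inactive means meets neither condition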;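 further: 0% = median of neutral control wells and 100% = median of positive control wells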
The depositor's hits bear a star; ! = repeats disagree. A selection: hits, their analogues and other compounds. The true share with any hit is near 5.9%.

O=C(Nc1nccs1)[C@H]1[C@H](CO)[C@H]2Cn3c(ccc(-c4cccnc4)c3=O)[C@H]2N1CC1CCCC1 was read as Pf Dd2 growth -9, T cruzi growth-1 inconclusive, KDM4C inh 4, T cruzi growth-2 20, T cruzi growth-3 -3, 3T3 cytotox 11 and 3T3 cytotox 2 54*.
For Cc1cccc(-c2ccc([C@H]3[C@@H](CO)N4CCCCN(Cc5cccnc5)C[C@H]34)cc2)c1 the results were Pf Dd2 growth -55, T cruzi growth-1 99*, KDM4C inh -1, T cruzi growth-2 97*, T cruzi growth-3 70, 3T3 cytotox 45* and 3T3 cytotox 2 105*.
For C[C@@H]1CN([C@@H](C)CO)C(=O)c2cc(NC(=O)Cc3cn(C)c4ccccc34)ccc2O[C@H]1CN(C)Cc1ccc(C(F)(F)F)cc1 the results were IDH1 mut inh -4, Pf Dd2 growth 1, T cruzi growth-1 113*, KDM4C inh 5, T cruzi growth-2 105*, T cruzi growth-3 -1, 3T3 cytotox 10 and 3T3 cytotox 2 inconclusive.
C[C@H](CO)N1C[C@H](C)[C@H](CN(C)C(=O)Nc2cccc3ccccc23)OCCCC[C@H](C)Oc2ccc(NS(=O)(=O)c3ccc(Cl)cc3)cc2C1=O was read as Pf Dd2 growth -14, T cruzi growth-1 96*, KDM4C inh 0, T cruzi growth-2 101*, T cruzi growth-3 63, 3T3 cytotox -4 and 3T3 cytotox 2 1.
C[C@@H]1CN([C@H](C)CO)S(=O)(=O)c2ccc(-c3ccc(F)cc3)cc2O[C@H]1CN(C)C(=O)Nc1ccc(F)cc1 was read as Pf Dd2 growth -45, T cruzi growth-1 114*, KDM4C inh -1, T cruzi growth-2 106*, T cruzi growth-3 47, 3T3 cytotox 38* and 3T3 cytotox 2 74*.
Screening C[C@H](CO)N1C[C@H](C)[C@@H](CN(C)C)Oc2cc(C#CCC3CCCC3)ccc2S1(=O)=O returned IDH1 mut inh -3, Pf Dd2 growth -31, T cruzi growth-1 inconclusive, KDM4C inh -1, T cruzi growth-2 107*, T cruzi growth-3 86, 3T3 cytotox 31 and 3T3 cytotox 2 103*.
`CO[C@H](CN(C)S(=O)(=O)c1cccc(Cl)c1)[C@H](C)CN([C@H](C)CO)S(=O)(=O)c1cccc(Cl)c1` gave IDH1 mut inh -1, Pf Dd2 growth -35, T cruzi growth-1 101*, KDM4C inh -1, T cruzi growth-2 113*, T cruzi growth-3 71, 3T3 cytotox inconclusive and 3T3 cytotox 2 60*.
`C[C@H](CO)N1C[C@H](C)[C@@H](CN(C)S(=O)(=O)c2ccc(F)cc2)Oc2ncc(/C=C/c3ccccc3)cc2C1=O` gave Pf Dd2 growth -66, T cruzi growth-1 85*, KDM4C inh -3, T cruzi growth-2 103*, T cruzi growth-3 49, 3T3 cytotox -1 and 3T3 cytotox 2 -1.
COc1ccc(S(=O)(=O)N(C)C[C@H]2Oc3c(NC(=O)CCCCCC(=O)Nc4ccccc4N)cccc3C(=O)N([C@H](C)CO)C[C@@H]2C)cc1 was read as IDH1 mut inh 0, Pf Dd2 growth -49 and KDM4C inh 1.
Screening O=C(CSc1nc2sc3c(c2c(=O)n1Cc1ccco1)CCC3)c1ccccc1 returned IDH1 mut inh 0.
CCn1c(SCC(=O)Nc2ccccc2C)nnc1-c1ccco1 was read as IDH1 mut inh 0.
For O=C(Nc1ccccc1)c1ccc(CNc2nccc(-c3cccnc3)n2)cc1 the results were IDH1 mut inh 0.
For CO[C@H]1CN(C)C(=O)c2cc(NC(=O)c3cccc(F)c3)ccc2OC[C@@H](C)N(C(C)=O)C[C@@H]1C the results were IDH1 mut inh 0, T cruzi growth-1 9 and KDM4C inh 1.
